Published values pooled from the literature.
Lines come from different studies, so protocols differ.
Target: Ephrin type-A receptor 1 (EPHA1, Homo sapiens, UniProt P21709)
One construct used (P21709 26-976): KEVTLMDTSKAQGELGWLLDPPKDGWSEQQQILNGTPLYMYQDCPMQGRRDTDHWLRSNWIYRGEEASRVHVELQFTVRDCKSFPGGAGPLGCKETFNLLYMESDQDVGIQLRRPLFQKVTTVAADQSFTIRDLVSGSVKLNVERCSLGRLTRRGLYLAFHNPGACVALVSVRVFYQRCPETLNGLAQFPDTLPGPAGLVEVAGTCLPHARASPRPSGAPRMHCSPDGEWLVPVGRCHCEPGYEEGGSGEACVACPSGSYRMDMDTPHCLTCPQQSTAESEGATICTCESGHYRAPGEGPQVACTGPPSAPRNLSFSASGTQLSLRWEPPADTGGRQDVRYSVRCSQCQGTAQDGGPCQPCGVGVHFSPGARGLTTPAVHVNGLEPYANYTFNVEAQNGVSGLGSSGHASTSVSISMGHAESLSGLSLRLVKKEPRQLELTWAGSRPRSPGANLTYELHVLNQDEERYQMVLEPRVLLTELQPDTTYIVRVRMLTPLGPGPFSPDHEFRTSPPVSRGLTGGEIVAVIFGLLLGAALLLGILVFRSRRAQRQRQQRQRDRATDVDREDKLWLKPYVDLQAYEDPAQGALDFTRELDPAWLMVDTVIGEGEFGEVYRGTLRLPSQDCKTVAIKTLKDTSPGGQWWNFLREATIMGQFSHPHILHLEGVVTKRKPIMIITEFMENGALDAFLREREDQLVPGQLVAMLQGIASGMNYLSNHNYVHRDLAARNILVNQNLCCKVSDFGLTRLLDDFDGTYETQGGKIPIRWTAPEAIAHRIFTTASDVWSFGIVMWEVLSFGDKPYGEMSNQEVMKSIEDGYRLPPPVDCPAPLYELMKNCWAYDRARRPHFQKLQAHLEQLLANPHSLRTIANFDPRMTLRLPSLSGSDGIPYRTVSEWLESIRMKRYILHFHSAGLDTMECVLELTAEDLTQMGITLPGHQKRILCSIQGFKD

| SMILES | assay | conditions | endpoint | result |
| --- | --- | --- | --- | --- |
| Nc1ncnc2occ(-c3ccc(NC(=O)Nc4cc(C(F)(F)F)ccc4F)cc3)c12 | cell-free assay | 20 µM | remaining signal | 0.5% |
| CCCOc1ccc(OC)c(F)c1C(=O)c1ccc(C(=O)N[C@@H]2CNC[C@H]2NC(=O)c2ccc3[nH]ncc3c2)cc1 | enzyme activity, inhibitor | 10 µM | remaining activity | 85% |
| CCN(CC)c1ccc(C2=NNC(=O)CC2C)cc1[N+](=O)[O-] (centres unmarked) | enzyme activity, inhibitor | 10 µM | remaining activity | 112% |
| COc1cccc2c(NCc3ccccc3)nc(-n3c(N)nc4ccccc43)nc12 | target engagement in cells, inhibitor, chemoproteomics | 20 mM | inhibition | -22.2% |
| COc1cc(-c2cc(-c3ccc(N4CCNCC4)cc3)cnc2C)cc(OC)c1OC | enzyme activity, inhibitor | 1 µM | inhibition | 16% |
| Cc1cnc(NC2CCOCC2)nc1-n1cnc(C(=O)NC(CN)c2cc(F)cc(Cl)c2)c1 (centres unmarked) | enzyme activity, inhibitor, radiometric | 1 µM | remaining activity | 99% |
| CNC(=O)c1cc(Oc2ccc(NC(=O)Nc3ccc(Cl)c(C(F)(F)F)c3)cc2)ccn1 | enzyme activity, inhibitor | 10 µM | inhibition | 94% |
| COc1cc2ncnc(Nc3ccc(Oc4ccccc4)cc3C)c2cc1OC | enzyme activity, inhibitor | 1 µM | inhibition | 11% |
| CCS(=O)(=O)c1cc2cc(C[C@](O)(CC(C)(C)c3ccc(F)cc3C(N)=O)C(F)(F)F)[nH]c2cn1 | cell-free assay, competition with immobilised ligand | 1 µM | remaining binding | 100% |
| N#CCCc1ccc2c(c1)-c1[nH]c3ccc([N+](=O)[O-])cc3c1CC(=O)N2 | cell-free assay | 0.5 µM | remaining signal | 91.7% |
| CN(C)C(=O)Cn1cc(-c2nc(C3(c4ccc(-c5cnc(N)nc5)cc4)CC3)no2)cn1 | cell-free assay, competition with immobilised ligand | 1 µM | remaining binding | 100% |
| Cc1ccc(Nc2nccc(N(C)c3ccc4c(C)n(C)nc4c3)n2)cc1S(N)(=O)=O | enzyme activity, inhibitor | 10 µM | inhibition | 85% |
| Cc1cc(NC(=O)c2cccc3cc(-c4cccc5[nH]nc(N)c45)ccc23)ccc1F | enzyme activity, inhibitor | 0.1 µM | activity vs control | 102% |
| O=C(Nc1cnn(-c2csc(C(=O)NC3COC3)c2)c1)Nc1ccccc1Cl | enzyme activity, inhibitor | 5 µM | remaining activity | 99.1% |
| Cn1nc(C(=O)NCc2ccc(C(=O)O)cc2)cc1-c1ccc2[nH]ccc2c1 | cell-free assay, competition with immobilised ligand | 0.1 µM | remaining binding | 95% |
| COc1cc(Cl)c(C(=O)N[C@@H](CN[C@H]2CC[C@@H](N)CC2)Cc2ccc(C#N)cc2)cc1-c1ccc(CN[C@H](C)c2ccc(C)cc2)o1 | enzyme activity, inhibitor | 1 µM | remaining activity | 105% |
| CCN(CC)CCNC(=O)c1c(C)[nH]c(/C=C2\C(=O)Nc3ccc(F)cc32)c1C | enzyme activity, inhibitor | 0.3 µM | inhibition | 1% |
| O=C(Nc1cccnn1)N1CCC(=Cc2cccc(Oc3ccc(C(F)(F)F)cn3)c2)CC1 | cell-free assay, competition with immobilised ligand | 1 µM | remaining binding | 100% |
| O=C1NC(=O)c2cc(Nc3ccc(F)cc3)c(Nc3ccc(F)cc3)cc21 | cell-free assay | 0.5 µM | remaining signal | 97.4% |
| O=C(O)[C@@H]1[C@@H](Cn2nnc3ccccc3c2=O)CC[C@H]1C(=O)c1ccc(OCCC2CCOCC2)cc1 | cell-free assay, competition with immobilised ligand | 1 µM | remaining binding | 100% |
| CC(C)(C)c1nc2c(s1)c1nc(N)ncc1c1ccc(NS(=O)(=O)c3c(F)cccc3F)c(F)c12 | enzyme activity, inhibitor, radiometric | 1 µM | remaining activity | 94% |
| CC/C(=N\NC(=O)NCc1cccc(O)c1)c1ccc(O)c(C)c1O | enzyme activity, inhibitor | 0.1 µM | inhibition | -1.2% |
| CS(=O)(=O)N1CCCC(NC(=O)[C@H](CCC2CCCCC2)NC(=O)c2ccc(CNc3ncnc4c3nnn4-c3ccccc3)cc2)C1 (some centres unmarked) | cell-free assay, competition with immobilised ligand | 0.1 µM | remaining binding | 95% |
| Oc1cccc(-c2nc(N3CCOCC3)c3oc4ncccc4c3n2)c1 | cell-free assay | 0.5 µM | remaining signal | 87.8% |
| Nc1c(C(=O)NCc2ccc(C(=O)NCCCC3CCCCC3)cc2)cnn1-c1ccccc1 | cell-free assay, competition with immobilised ligand | 0.1 µM | remaining binding | 100% |
| CC(C)(O)[C@H]1CC[C@H](Nc2ccc3ncc(-c4cccc(C(F)(F)F)c4)n3n2)CC1 | enzyme activity, inhibitor | 1 µM | remaining activity | 99.6% |
